Measured values as given in ChEMBL document CHEMBL1123780, “2'-Fluorinated arabinonucleosides of 5-(2-haloalkyl)uracil: synthesis and antiviral activity” (1987).
In brackets after ≈: the same amount, converted by molar mass.

Tests used:
Vero [1] = assay: Antiviral activity against HSV-2 (K979) in Vero cells; type: functional; details: Chlorocebus sabaeus
Procedure, shortened: (§1)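 CPE inhibition: serial 3-fold compound dilutions in E-MEM, then virus and cell suspension (E-MEM plus 15% fetal calf serum) added together. Cell input set for a confluent monolayer in 1-2 days, virus input for 90-100% CPE in infected controls at 3 days. Plates then fixed and stained, and CPE estimated against infected untreated controls. Uninfected compound-treated cells included.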

Vero [2] = assay: Proliferation of Vero cells by propagation on day 4 by measuring optical density (absorbance) at 100 ug/mL; type: functional, Chlorocebus sabaeus
Procedure, shortened: (§2)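 Cells were suspended in medium with compound and seeded at low density in 24-well dishes (Vero 5×10^4, HEp-2 1×10^5 cells/well), four wells per condition, and grown 4 days. Cells were stained with 0.01% neutral red in PBS for 2 h at 37 °C, washed, dried, and dissolved in ethanol/0.1 M NaH₂PO₄ (1:1). OD was read at 546 nm, taken as proportional to cell number.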

HEp-2 [3] = assay: Proliferation of Hep-2 cells by propagation on day 4 by measuring optical density (absorbance) at 30 ug/mL; type: functional, Homo sapiens; procedure, shortened: as §2
Vero [4] = assay: Proliferation of Vero cells by propagation on day 4 by measuring optical density (absorbance) at 30 ug/mL; type: functional, Chlorocebus sabaeus; procedure, shortened: as §2
Vero [5] = assay: Proliferation of Vero cells by propagation on day 4 by measuring optical density (absorbance) at 330 ug/mL; type: functional, Chlorocebus sabaeus; procedure, shortened: as §2
HEp-2 [6] = assay: Antiviral activity against HSV-2 (K979) in human epithelial (Hep-2) cells; type: functional; procedure, shortened: as §1
[7] = Antiviral activity against VZV (Ellen) in human lung fibroblast (HLF-1) cells; type: functional
HEp-2 [8] = assay: Proliferation of Hep-2 cells by propagation on day 4 by measuring optical density (absorbance) at 100 ug/mL; type: functional, Homo sapiens; procedure, shortened: as §2
Vero [9] = assay: Antiviral activity against HSV-1 (Brand) in Vero cells; type: functional; details: Chlorocebus sabaeus; procedure, shortened: as §1
HEp-2 [10] = assay: Proliferation of Hep-2 cells by propagation on day 4 by measuring optical density (absorbance) at 330 ug/mL; type: functional, Homo sapiens; procedure, shortened: as §2
HEp-2 [11] = assay: Antiviral activity against HSV-1 (Brand) in human epithelial (Hep-2) cells; type: functional; procedure, shortened: as §1
[12] = Antiviral activity against HSV-1 (KOS) in Primary Rabbit Kidney (PRK) cells; type: functional; details: Oryctolagus cuniculus
[13] = Antiviral activity against HSV-2 (G) in Primary Rabbit Kidney (PRK) cells; type: functional; details: Oryctolagus cuniculus

| SMILES | MIC (Vero [1]) | Control (Vero [2]) | Control (HEp-2 [3]) | Control (Vero [4]) | Control (Vero [5]) | MIC (HEp-2 [6]) | MIC [7] | Control (HEp-2 [8]) | MIC (Vero [9]) | Control (HEp-2 [10]) | MIC (HEp-2 [11]) | MIC [12] | MIC [13] |
| --- | --- | --- | --- | --- | --- | --- | --- | --- | --- | --- | --- | --- | --- |
| O=c1[nH]c(=O)n([C@@H]2O[C@H](CO)[C@@H](O)[C@@H]2F)cc1CCF | 0.3 µg/mL (≈ 1.03 µM) | 87% | 113% | 98% | 90% | 0.1 µg/mL (≈ 0.342 µM) | 0.03 µg/mL (≈ 0.103 µM) | 105% | 0.03 µg/mL (≈ 0.103 µM) | 72% | 0.03 µg/mL (≈ 0.103 µM) | 0.2 µg/mL (≈ 0.684 µM) | 0.2 µg/mL (≈ 0.684 µM) |
| O=c1[nH]c(=O)n([C@H]2C[C@H](O)[C@@H](CO)O2)cc1CCCl | 30 µg/mL (≈ 103 µM) | 91% | 104% | 84% | 82% | 3 µg/mL (≈ 10.3 µM) | 0.01 µg/mL (≈ 0.0344 µM) | 99% | 0.01 µg/mL (≈ 0.0344 µM) | 86% | 0.03 µg/mL (≈ 0.103 µM) | 0.14 µg/mL (≈ 0.482 µM) | 2.1 µg/mL (≈ 7.22 µM) |
| Nc1nc(=O)n([C@@H]2O[C@H](CO)[C@@H](O)[C@H]2F)cc1I | 0.1 µg/mL (≈ 0.269 µM) | 43% | 64% | 68% | 24% | 0.03 µg/mL (≈ 0.0808 µM) | 0.01 µg/mL (≈ 0.0269 µM) | 32% | 0.01 µg/mL (≈ 0.0269 µM) | 13% | 0.01 µg/mL (≈ 0.0269 µM) | 0.02 µg/mL (≈ 0.0539 µM) | 0.03 µg/mL (≈ 0.0808 µM) |
| NC1=NC(=O)C2N=CN(COCCO)C2=N1 (stereo not drawn) | 1 µg/mL (≈ 4.44 µM) | 73% | 89% | 77% | 56% | 3 µg/mL (≈ 13.3 µM) | – | 78% | 0.003 µg/mL (≈ 0.0133 µM) | 41% | 1 µg/mL (≈ 4.44 µM) | 0.06 µg/mL (≈ 0.266 µM) | 0.04 µg/mL (≈ 0.178 µM) |
| O=c1[nH]c(=O)n([C@@H]2O[C@H](CO)[C@@H](O)[C@@H]2F)cc1CCCl | 10 µg/mL (≈ 32.4 µM) | 74% | 116% | 75% | 63% | 1 µg/mL (≈ 3.24 µM) | 0.1 µg/mL (≈ 0.324 µM) | 107% | 0.3 µg/mL (≈ 0.972 µM) | 68% | 0.1 µg/mL (≈ 0.324 µM) | 0.3 µg/mL (≈ 0.972 µM) | 2 µg/mL (≈ 6.48 µM) |
| O=c1[nH]c(=O)n([C@H]2C[C@H](O)[C@@H](CO)O2)cc1CCF | 3 µg/mL (≈ 10.9 µM) | 97% | 97% | 94% | 71% | 1 µg/mL (≈ 3.65 µM) | 3 µg/mL (≈ 10.9 µM) | 86% | 0.1 µg/mL (≈ 0.365 µM) | 60% | 0.03 µg/mL (≈ 0.109 µM) | 0.58 µg/mL (≈ 2.11 µM) | 1.5 µg/mL (≈ 5.47 µM) |
| O=c1[nH]c(=O)n(C2O[C@H](CO)[C@@H](O)[C@@H]2O)cc1CCCl (stereo partly drawn) | 100 µg/mL (≈ 326 µM) | – | – | – | – | 100 µg/mL (≈ 326 µM) | – | – | 30 µg/mL (≈ 97.8 µM) | – | 30 µg/mL (≈ 97.8 µM) | – | – |
| Cc1cn([C@@H]2O[C@H](CO)[C@@H](O)[C@@H]2F)c(=O)[nH]c1=O [5-METHYL-2'-FLUOROARAURACIL] | 0.3 µg/mL (≈ 1.15 µM) | 6% | 36% | 7% | 0% | 0.1 µg/mL (≈ 0.384 µM) | 0.001 µg/mL (≈ 0.00384 µM) | 3% | 0.03 µg/mL (≈ 0.115 µM) | 0% | 0.3 µg/mL (≈ 1.15 µM) | 0.04 µg/mL (≈ 0.154 µM) | 0.02 µg/mL (≈ 0.0769 µM) |
| O=c1[nH]c(=O)n([C@H]2C[C@H](O)[C@@H](CO)O2)cc1/C=C/Br [BRIVUDINE] | 30 µg/mL (≈ 90.1 µM) | 71% | 79% | 74% | 55% | 3 µg/mL (≈ 9.01 µM) | 0.001 µg/mL (≈ 0.003 µM) | 68% | 0.001 µg/mL (≈ 0.003 µM) | 31% | 0.01 µg/mL (≈ 0.03 µM) | 0.007 µg/mL (≈ 0.021 µM) | 2.3 µg/mL (≈ 6.9 µM) |
| O=c1[nH]c(=O)n([C@@H]2O[C@H](CO)[C@@H](O)[C@@H]2F)cc1I [FIALURIDINE] | 0.1 µg/mL (≈ 0.269 µM) | 6% | 49% | 37% | 0% | 0.1 µg/mL (≈ 0.269 µM) | 0.003 µg/mL (≈ 0.00806 µM) | 13% | 0.01 µg/mL (≈ 0.0269 µM) | 0% | 0.01 µg/mL (≈ 0.0269 µM) | 0.02 µg/mL (≈ 0.0538 µM) | 0.02 µg/mL (≈ 0.0538 µM) |
| O=c1[nH]c(=O)n([C@H]2C[C@H](O)[C@@H](CO)O2)cc1I [IDOXURIDINE] | 1 µg/mL (≈ 2.82 µM) | 34% | 61% | 61% | 16% | 0.3 µg/mL (≈ 0.847 µM) | 10 µg/mL (≈ 28.2 µM) | 20% | 0.1 µg/mL (≈ 0.282 µM) | 0% | 0.3 µg/mL (≈ 0.847 µM) | 0.2 µg/mL (≈ 0.565 µM) | 0.91 µg/mL (≈ 2.57 µM) |
